{"source": "paper PMC3556183", "about": "(Journal of neuroendocrinology, 2013)", "key": {"[1]": {"tested_on": "dispersed, primary rat pituitary cultures", "test": "Static incubation of dispersed anterior pituitary cells, hormone release", "format": "cell-based", "settings": "for GnRH-stimulated LH release: female pituitary cultures, overnight (24-hour) pretreatment, then GnRH for one hour, Figure 3A and B", "summary_of_the_method": "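Rat anterior pituitary cells were trypsin-dispersed and cultured 48 h in tubes (MEM, 10% horse serum, 37°C). Cultures were pretreated 24 h with medium or peptide fragments. Medium was replaced by M199 with 0.1% BSA, 2×10⁻⁵ M bacitracin and 20 mM HEPES, with the same pretreatment. Cells were incubated 30 or 60 min at 37°C ± GnRH, and the incubation was ended by centrifugation. LH was measured by RIA (RP-3 standards) as mean ± SEM.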"}, "PNX antiserum": {"tested_on": "PNX antiserum", "settings": "rabbit polyclonal antiserum; ref Phoenix Pharmaceuticals, Inc; cited from earlier work"}, "[2]": {"tested_on": "Antibodies used in the EIA", "test": "Cross-reactivity of the antibodies used in the phoenixin EIA", "format": "binding"}, "[3]": {"tested_on": "pituitary and ovary cell membranes", "test": "Preliminary binding of phoenixin-20 to pituitary and ovary cell membranes", "design": "species or system rat", "settings": "data not shown; for displacement of phoenixin-20 binding: pituitary and ovary cell membranes, female rat donors"}, "GnRH receptor [4]": {"tested_on": "GnRH receptor", "test": "RT-PCR of GnRH receptor mRNA in dispersed primary pituitary cell cultures", "format": "cell-based, rat", "summary_of_the_method": "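Dispersed primary rat anterior pituitary cultures were pretreated overnight with the peptide: male cultures with or without GnRH, female cultures without GnRH. RNA was extracted and reverse-transcribed with oligo d(T) and MMLV RT. SYBR Green real-time PCR was run with primer efficiencies >85%. Changes were calculated by delta delta Ct, normalised to HPRT-1, and compared by t test.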"}, "male pituitary cells": {"tested_on": "male pituitary cells", "test": "LH release from similarly prepared male pituitary cells", "format": "cell-based, rat", "settings": "Supplemental Figure 2"}, "GnRH receptor [5]": {"tested_on": "GnRH receptor", "test": "RT-PCR of GnRH receptor message in alphaT3-1 gonadotroph cells", "format": "cell-based, mouse", "settings": "alphaT3-1 cells; normalized to GAPDH; Figure 3E", "summary_of_the_method": "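Mouse αT3-1 gonadotroph cells were exposed to the peptide. RNA was reverse-transcribed using oligo d(T) and MMLV reverse transcriptase. GnRH receptor message was quantified by SYBR Green real-time PCR with primer efficiencies >85%, using the delta delta Ct method with GAPDH normalisation. Groups were compared by t test.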"}, "cFos": {"tested_on": "cFos", "test": "RT-PCR of cFos message in alphaT3-1 gonadotroph cells", "format": "cell-based, mouse", "settings": "alphaT3-1 cells; not shown"}, "[6]": {"tested_on": "dispersed pituitary cells from random cycle, female donors", "test": "Dynamic", "format": "cell-based, rat", "settings": "1000nM phoenixin-20 for 24 hours", "summary_of_the_method": "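Rat anterior pituitary cells from random-cycle females, trypsin-dispersed (0.1%), cultured 48 h at 37°C in MEM with 10% horse serum. Pretreated 24 h with medium or 1000nM amidated 20-residue peptide, resuspended in M199/0.1% BSA/bacitracin/20 mM HEPES; ~2 million cells perifused on Bio-Gel P2 columns (0.05 ml/min). Peptide present throughout. 5-min fractions: basal, 10 nM GnRH 50 min, medium 50 min, 60 mM KCl 10 min, medium 40 min. LH by RIA (RP-3 standards); mean ± SEM.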"}}, "note": "Ends that are not written are not given here."}
{"substance": "DVQPPGLKVWSDPF-NH2 [phoenixin-14]", "values": [{"measurement": "GnRH-stimulated LH release", "setting": "[1]", "value": "potentiated"}, {"measurement": "cross-reactivity with PNX antiserum in radioimmunoassay", "setting": "PNX antiserum", "value": 100, "unit": "%"}, {"measurement": "cross-reaction with the antibodies used in the EIA", "setting": "[2]", "value": 100, "unit": "%"}]}
{"substance": "angiotensin II (DRVYIHPF; Angiotensin-2; UniProt P01019 25-32, looked up) [reference compound]", "values": [{"measurement": "cross-reaction with the antibodies used in the EIA", "setting": "[2]", "value": 0, "unit": "%"}]}
{"substance": "gonadotropin releasing hormone [gonadotropin-releasing hormone]", "values": [{"measurement": "displacement of phoenixin-20 binding", "setting": "[3]", "value": "not displaced"}]}
{"substance": "phoenixin", "values": [{"measurement": "basal release of LH, ACTH, prolactin, growth hormone, or TSH", "setting": "[1]; dispersed, primary rat pituitary cultures, data not shown", "value": "did not alter"}, {"measurement": "GnRH receptor messenger RNA", "setting": "GnRH receptor [4]; dispersed pituitary cultures pretreated with phoenixin, medium alone, Figure 3D", "value": "increased"}, {"measurement": "GnRH receptor expression in the absence of GnRH", "setting": "GnRH receptor [4]; primary pituitary cell cultures from female donors, Figure 3G", "value": "significantly increased"}]}
{"substance": "phoenixin-20: 20 amino acid amidated form of phoenixin (AGIVQEDVQPPGLKVWSDPF-NH2; UniProt C0HLM6 47-66, looked up)", "values": [{"measurement": "GnRH-stimulated LH release", "setting": "[1]", "value": "potentiated"}, {"measurement": "cross-reactivity with PNX antiserum in radioimmunoassay", "setting": "PNX antiserum", "value": 100, "unit": "%"}, {"measurement": "ability of GnRH to upregulate the expression of GnRH receptor", "setting": "GnRH receptor [4]; dispersed male anterior pituitary cell cultures, overnight pretreatment, Figure 3D", "value": "potentiated"}, {"measurement": "LH release compared to medium alone", "setting": "male pituitary cells", "value": "no differences"}, {"measurement": "GnRH receptor message", "setting": "GnRH receptor [5]", "value": "increase"}, {"measurement": "specific binding to pituitary and ovary cell membranes", "setting": "[3]; tissues from female rat donors, preliminary experiments", "value": "bound specifically"}, {"measurement": "cFos message", "setting": "cFos", "value": "failed to attain significance"}, {"measurement": "LH release when GnRH was included in the perifusate", "setting": "[6]; 10 nM GnRH, Figure 3C", "value": "significantly enhanced"}, {"measurement": "basal LH release during perifusion", "setting": "[6]; then perifusion columns, no GnRH", "value": "did not alter"}, {"measurement": "cross-reaction with the antibodies used in the EIA", "setting": "[2]", "value": 100, "unit": "%"}]}
{"substance": "urocortin (DNPSLSIDLTFHLLRTLLELARTQSQRERAEQNRIIFDSV; ends and bridges not checked; UniProt P55089 83-122, looked up)", "values": [{"measurement": "displacement of phoenixin-20 binding", "setting": "[3]", "value": "not displaced"}]}
